Legend:
human FGFR-1 = assay: growth factor binding assay; conditions: FGF-1 20 ng/ml; peptide 100 μg/ml; FLISA, duplicate wells
Summary of the method: (§1)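 Human FGFR-1 or PDGFR-β coated at 200 ng per well in PBS overnight at 4°C and blocked. Wells incubated with human FGF-1 or PDGF-BB (each 20 ng/ml) in PBS with 10% (v/v) DMSO and 10% blocking buffer, with or without peptide (100 μg/ml). Bound ligand detected with goat antiserum (1:200), then IRDye 680LT anti-goat, by infrared fluorescence. Duplicate wells; ANOVA with Tukey.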

human PDGFR-β = assay: growth factor binding assay; conditions: PDGF-BB 20 ng/ml; peptide 100 μg/ml; FLISA, duplicate wells
Summary of the method: as §1

human VEGFR-1 [1] = assay: FLISA binding assay, NRP-1 to VEGFR-1; conditions: human NRP-1; peptide 100 μg/ml; FLISA, duplicate wells
Summary of the method: (§2)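 Human VEGFR-1 extracellular domain coated at 200 ng per well in PBS overnight at 4°C, then blocked with Odyssey blocking buffer. Wells incubated with NRP-1 or NRP-2 in PBS with 10% (v/v) DMSO and 10% blocking buffer, with or without peptide (100 μg/ml). Bound NRP detected with goat anti-NRP-1 or anti-NRP-2 serum (1:100), then IRDye 680LT anti-goat, by infrared scanning. Duplicate wells; ANOVA with Tukey.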

[2] = test system: IgD2 domain from human VEGFR-3; assay: VEGF-C binding to recombinant VEGFR-3 IgD2; conditions: synthetic peptide added; FLISA, duplicate wells
human VEGFR-1 [3] = assay: FLISA binding assay, NRP-2 to VEGFR-1; conditions: rat NRP-2; peptide 100 μg/ml; FLISA, duplicate wells
Summary of the method: as §2

[4] = presence in the vitreous humor after topical application; type: in vivo; conditions: applied topically
[5] = solubility in Matrigel compared to aqueous media; type: physicochemical
[6] = test system: IgD2-3 domains from human VEGFR-3; assay: VEGF-C binding to recombinant VEGFR-3 IgD2-3; conditions: synthetic peptide added; FLISA, duplicate wells

effect on binding of basic human FGF to FGFR-1α (human FGFR-1): no effect | effect on binding of PDGF-BB to PDGFR-β (human PDGFR-β): no effect | effect on NRP-1 interaction with VEGFR-1 (human VEGFR-1 [1]): not affected by peptide PCAIWF or WVCSGG | effect on NRP-2 interaction with VEGFR-1 (human VEGFR-1 [3]): not affected by peptide PCAIWF or WVCSGG
Substance: WVCSGG
inhibition of VEGF-C binding to IgD2 [2]: both prevented binding of VEGF-C to IgD2 and IgD2-3 | presence in the vitreous humor after topical application [4]: not found in the vitreous humor if applied topically to the retina | solubility in Matrigel [5]: fairly soluble in Matrigel compared to aqueous media | inhibition of VEGF-C binding to IgD2-3 [6]: both prevented binding of VEGF-C to IgD2 and IgD2-3

From paper PMC5091360 (Science Advances, 2016)
